Data on 26 compounds can be found in ChEMBL document CHEMBL4616675, “Discovery of 6-Phenylhexanamide Derivatives as Potent Stereoselective Mitofusin Activators for the Treatment of Mitochondrial Diseases” (J Med Chem, 2020).

≈ marks a conversion by molar mass, not a printed value.

Series [1] is described as follows: Half life in human liver microsomes at 1 uM by LC-MS/MS analysis. The format is ADME, Microsome. The settings on record: for t1/2: microsomes, 1 µM; for half-life at 1 µM: liver microsomes. Background: Microsomes from liver hold many membrane-bound enzymes, among them those of drug oxidation.
A short description of series [2]: Half life in mouse liver microsomes at 1 uM by LC-MS/MS analysis. The format is ADME, Microsome. The settings on record: for t1/2: microsomes, 1 µM; for half-life at 1 µM: liver microsomes.
Series [3] is described as follows: Stability in human plasma at 2 uM after 120 mins by LC-MS/MS analysis relative to control. The settings on record: read-out: Stability. The format is ADME, cell-free. An outline of the steps:
(§1)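 Compounds at 2 µM in clarified freeze-thawed plasma, sampled at 0, 10, 30, 60 and 120 min. Supernatants after protein precipitation analysed by LC-MS/MS; the 120 min value is reported. Run in duplicate.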

Series [4] is described as follows: Stability in mouse plasma at 2 uM after 120 mins by LC-MS/MS analysis relative to control. The format is ADME, cell-free. The settings on record: read-out: Stability. Summed up:
as §1

Series [5] is described as follows: Kinetic solubility in pH 7.4 aqueous solution incubated for 24 hrs by UV spectroscopy. The format is physicochemical. The settings on record: read-out: Kinetic_solubility.
The nature of series [6]: Half life in CD1 mouse plasma at 10 mg/kg, iv by LC-MS/MS analysis. The format is ADME, organism-based. The following applies: for t1/2: mouse, in vivo; for half-life: CD1, mouse, plasma.
The nature of series [7]: Half life in CD1 mouse brain at 10 mg/kg, iv by LC-MS/MS analysis. The format is ADME, organism-based.
Series [8] in a line: Cmax in CD1 mouse plasma at 10 mg/kg, iv by LC-MS/MS analysis. Details: dose 10 mg/kg, route intravenous. The format is ADME, organism-based. The settings on record: in vivo.
Series [9] in a line: Cmax in CD1 mouse brain at 10 mg/kg, iv by LC-MS/MS analysis. The format is ADME, organism-based. Details: dose 10 mg/kg, route intravenous.
Series [10] can be described thus: AUC in CD1 mouse plasma at 10 mg/kg, iv by LC-MS/MS analysis. The following applies: in vivo. The format is ADME, organism-based.
Series [11] is described as follows: AUC in CD1 mouse brain at 10 mg/kg, iv by LC-MS/MS analysis. The settings on record: in vivo. The format is ADME, organism-based.
A short description of series [12]: Ratio of drug level in brain to plasma in CD1 mouse at 10 mg/kg, iv by LC-MS/MS analysis. The format is ADME, organism-based. An outline of the steps: (§2)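 Male CD-1 mice, 7–9 weeks, 15 per compound; single tail-vein dose of 10 mg/kg from a 2 mg/ml solution in 10% DMSO/90% (30% HP-β-CD). Plasma and brain sampled at increasing times, assayed in duplicate by LC-MS/MS. Parameters from non-compartmental analysis; mean of at least 3 mice per condition.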

The nature of series [13]: Drug level in CD1 mouse brain at 10 mg/kg, iv after 1 hr by LC-MS/MS analysis. The following applies: read-out: Drug uptake. The format is ADME, organism-based. An outline of the steps: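 Male CD-1 mice, 7–9 weeks old, given a single 10 mg/kg tail-vein dose. Compound formulated at 2 mg/ml in 10% DMSO/90% (30% HP-β-CD). Plasma and brain sampled at intervals after dosing and analysed in duplicate by LC-MS/MS. Parameters derived by non-compartmental analysis. Values are means of at least 3 mice per condition; 15 mice per compound.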

Series [14] is described as follows: Volume of distribution in CD1 mouse at 10 mg/kg, iv by LC-MS/MS analysis. The settings on record: in vivo. The format is ADME, organism-based. Summed up:
as §2

Turning to `O=C(CCCCCc1cccnc1)NC1CCC(O)CC1` (configuration not stated), the results for the t1/2 in series [1] and in [2] were above 145 min and 125.3 min, respectively.

Regarding `O=C(CCCOCc1ccccc1)N[C@H]1CC[C@H](O)CC1`, the t1/2 in series [1] and in series [2] was above 145 min each time.

`CC1CCCCC1NC(=O)NCCCc1nnc(-c2ccccc2)n1C` (configuration not stated): the t1/2 is 43 min in series [1] and 6 min in series [2].

For `O=C(COCCCc1ccccc1)N[C@H]1CC[C@H](O)CC1`, the t1/2 in series [1] and in [2] was above 145 min throughout.

`O=C(CCCCCc1ccccn1)NC1CCC(O)CC1` (configuration not stated): the t1/2 in series [1] and in series [2] was above 145 min throughout.

In the case of `O=C(CCCCCc1ccncn1)NC1CCC(O)CC1` (configuration not stated), the t1/2 in [1] and in series [2] was above 145 min throughout.

`O=C(CCCCCc1ccccc1)NC1CCOCC1`: the t1/2 in series [1] is 53.6 min; in series [2], 9.9 min.

As to `CC1CCCCC1NC(=O)NCCCc1nnc(C2CC2)n1-c1ccccc1` (configuration not stated), the remaining at 2 h, 2 µM in series [3] was found to be 95%; in [4], 100%. Moreover, the t1/2 in [1] was found to be 6 min; in series [2] it was 2 min; in series [6], 12.6 min. For the same compound, the solubility kinetic at 24 h in series [5] was above 200 µM.

On to `NC1CCC(NC(=O)CCCCCc2ccccc2)CC1` (configuration not stated), for which the t1/2 in series [1] stood at 23.7 min; in series [2], 111.9 min.

Regarding `O=C(NCCCCc1ccccc1)NC1CCC(O)CC1` (configuration not stated), the t1/2 in series [1] and in series [2] was above 145 min in each case. Also, the half-life – broadly, the time in which the quantity being followed falls by half – in series [6] is 69 min; in series [7], 104 min. The maximum concentration (Cmax) (usually the maximum level reached in the sampled fluid or tissue) in [8] turned out to be 6100 ng/mL; in [9] it was 1270 ng/g. The AUC turned out to be 4860 ng·h/mL in [10] and 829 ng·h/g in series [11]. Further, in [12], the BPR turned out to be 0.171. For the same compound, the concentration at 1 h in series [13] was below 120 ng/g. Moreover, in [14], the Vd (usually the apparent volume that relates the amount in the body to the concentration in plasma or blood) came to 2 L/kg.

As to `CC1CC(O)CCC1NC(=O)NCCCCc1ccccc1` (configuration not stated), the t1/2 amounted to 40.1 min in series [1] and 24.2 min in series [2]. In addition, the values for the half-life in series [6] and in [7] were 38.4 min and 97.2 min, respectively. Besides, the Cmax in series [8] came out at 3647 ng/mL; in [9], 366 ng/g. The AUC was 2564 ng·h/mL in [10] and 207 ng·h/g in series [11]. Further, the BPR in [12] stood at 0.081. In addition, in series [13], the concentration at 1 h is below 30 ng/g. The compound also displayed a Vd in series [14] of 2 L/kg.

For `O=C(CCCCCc1ccccc1)NC1CCC(F)(F)CC1`, the half-life at 1 µM in [1] stood at 10.2 min; in series [2], 2.8 min.

As for `CCn1c(CCCNC(=O)NC2CCOCC2)nnc1C1CC1`, the figures for the t1/2 in series [1], in series [2] and in series [6] were above 145 min, above 145 min and 22.8 min, respectively.

With `CC1CCCCC1NC(=O)NCCSc1nnc(C2CC2)n1-c1ccccc1` (configuration not stated), the remaining at 2 h, 2 µM in [3] stood at 95%; in [4] it was 94%. Besides, the t1/2 in [1] was 3 min; in series [2], 1 min. Moreover, the solubility kinetic at 24 h in [5] is 67 µM (≈ 26.8 µg/mL).

On to `CC1CCCCC1NC(=O)NCCCCc1ccccc1` (configuration not stated), for which the t1/2 in series [1] is recorded as 13.3 min; in series [2] it was 1.9 min.

Consider `O=C(CCOCCc1ccccc1)N[C@H]1CC[C@H](O)CC1`, for which the t1/2 in [1] and in series [2] was above 145 min in each case.

Turning to `CC1CCCCC1NC(=O)NCCc1nnc(-c2ccccc2)n1C` (configuration not stated), the t1/2 in [1] was 8 min; in [2], 28 min.

Take `CC1CCC(NC(=O)CCCCCc2ccccc2)CC1` (configuration not stated): the t1/2 is reported as 7 min in series [1] and 1.4 min in series [2].

With `O=C(NCCCc1nnc(C2CC2)n1-c1ccc(F)cc1)NC1CCC(F)CC1` (configuration not stated), the t1/2 was found to be 62 min in [1] and 17 min in [2].

For the compound `O=C(NCCCCc1ccccc1)NC1CCNCC1`, the t1/2 is reported as above 145 min in series [1] and 137.5 min in [2].

Regarding `O=C(CCCCCc1ccncc1)NC1CCC(O)CC1` (configuration not stated), the t1/2 in series [1] and in [2] was above 145 min throughout.

On to `O=C(N[C@H]1CC[C@H](O)CC1)OCCCCc1ccccc1`, for which the t1/2 in series [1] was 131.3 min; in series [2] it was 48.9 min.

Turning to `O=C(CCCCOc1ccccc1)N[C@H]1CC[C@H](O)CC1`, the t1/2 in series [1] and in series [2] was above 145 min in each case.

Consider `O=C(NCCCc1nnc(C2CC2)n1-c1ccccc1)NC1CCOCC1`, for which the t1/2 was above 145 min in series [1], 91 min in series [2] and 11.4 min in [6].

For the compound `CC1CCCCC1NC(=O)NCCCc1nnc(C2CC2)n1-c1ccc(F)cc1` (configuration not stated), the t1/2 in series [1] was determined as 5 min; in series [2], 1 min.

For `CC1CCCCC1NC(=O)NCCOc1nnc(C2CC2)n1-c1ccccc1` (configuration not stated), the remaining at 2 h, 2 µM in series [3] worked out at 98%; in [4], 84%. For the same compound, the results for the half-life at 1 µM in series [1] and in series [2] were 8 min and 3 min, respectively. The solubility kinetic at 24 h in series [5] was determined as 24 µM (≈ 9.2 µg/mL).
